Converted amounts (≈) assume the structure as drawn.
Tests used:
Rattus norvegicus [1] = assay: Antiinflammatory activity in Wistar rat assessed as inhibition of carrageenan-induced paw edema measured after 2 hrs at 6 mg/kg, po equimolar dose of indomethacin administered 1 hr before carrageenan challenge; type: functional
Method in brief: (§1)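 Wistar rats of either sex, 120–140 g, fasted 24 h, n = 6 per group. Compounds were suspended in 1.0% aqueous sodium CMC and dosed orally, equimolar to indomethacin 6 mg/kg, 1 h before subplantar carrageenan (1.0% w/v, 0.1 mL) into the right hind paw. Paw volume was read by plethysmometer before and after injection. Results are % inhibition versus vehicle control. ANOVA with Dunnett's test.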

Rattus norvegicus [2] = assay: Antiinflammatory activity in Wistar rat assessed as inhibition of carrageenan-induced paw edema measured after 1 hr at 6 mg/kg, po equimolar dose of indomethacin administered 1 hr before carrageenan challenge; type: functional; method in brief: as §1
Rattus norvegicus [3] = assay: Gastrointestinal toxicity in Wistar rat assessed as ulcer index at 40.71 mg/kg, po; type: organism-based; parameters: dose 40.71 mg/kg, route oral; conditions: in vivo
Rattus norvegicus [4] = assay: Gastrointestinal toxicity in Wistar rat assessed as gastric mucosal layer disruption at 34.84 mg/kg, po by histopathological study; type: organism-based, Gastric mucosa; parameters: dose 34.84 mg/kg, route oral; conditions: in vivo
Rattus norvegicus [5] = assay: Gastrointestinal toxicity in Wistar rat assessed as gastric mucosal layer disruption at 38.27 mg/kg, po by histopathological study; type: organism-based, Gastric mucosa; parameters: dose 38.27 mg/kg, route oral; conditions: in vivo
[6] = Induction of nitric oxide release at 0.1 mM in pH 7.4 phosphate buffer in presence of 5 mM L-cysteine by Griess method; conditions: pH 7.4, 100 µM
Rattus norvegicus [7] = assay: Gastrointestinal toxicity in Wistar rat assessed as ulcer index at 38.27 mg/kg, po; type: organism-based; parameters: dose 38.27 mg/kg, route oral; conditions: in vivo
Mus musculus = assay: Analgesic activity in Swiss albino mouse assessed as inhibition of acetic acid-induced writhing at 0.00001911 mol/kg, po administered 1 hr before acetic acid challenge measured after 25 mins; type: functional
Method in brief: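 Acetic acid writhing in mice. Compounds were suspended in 1.0% aqueous sodium CMC and given orally at equimolar doses equivalent to 6 mg/kg indomethacin (0.00001911 mol/kg). Writhes were counted over 25 min after treatment, n = 6, and reported as % inhibition versus vehicle control. One-way ANOVA with Dunnett's test.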

Rattus norvegicus [8] = assay: Gastrointestinal toxicity in Wistar rat assessed as ulcer incidence at 34.84 mg/kg, po; type: organism-based; parameters: dose 34.84 mg/kg, route oral; conditions: in vivo
Rattus norvegicus [9] = assay: Antiinflammatory activity in Wistar rat assessed as inhibition of carrageenan-induced paw edema measured after 3 hrs at 6 mg/kg, po equimolar dose of indomethacin administered 1 hr before carrageenan challenge; type: functional; method in brief: as §1
Rattus norvegicus [10] = assay: Gastrointestinal toxicity in Wistar rat assessed as ulcer incidence at 33.70 mg/kg, po; type: organism-based; parameters: dose 33.7 mg/kg, route oral; conditions: in vivo, 33.7 mg/kg
Rattus norvegicus [11] = assay: Gastrointestinal toxicity in Wistar rat assessed as ulcer index at 34.84 mg/kg, po; type: organism-based; parameters: dose 34.84 mg/kg, route oral; conditions: in vivo
Rattus norvegicus [12] = assay: Gastrointestinal toxicity in Wistar rat assessed as gastric mucosal layer disruption at 40.71 mg/kg, po by histopathological study; type: organism-based, Gastric mucosa; parameters: dose 40.71 mg/kg, route oral; conditions: in vivo
Rattus norvegicus [13] = assay: Gastrointestinal toxicity in Wistar rat assessed as ulcer index at 33.70 mg/kg, po; type: organism-based; parameters: dose 33.7 mg/kg, route oral; conditions: in vivo, 33.7 mg/kg
Aorta = assay: Vasorelaxant activity in Wistar rat aorta assessed as inhibition of norepinephrine-induced contractions; type: functional, tissue-based
Method in brief: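 Endothelium-intact aortic rings were accepted only if relaxation was ≥70% of the NE-induced contraction. Rings were then contracted with NE or 30 mM KCl, and test compounds were added cumulatively once a stable plateau was reached. EC50 values were calculated from cumulative concentration-response curves.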

Rattus norvegicus [14] = assay: Gastrointestinal toxicity in Wistar rat assessed as gastric mucosal layer disruption at 33.70 mg/kg, po by histopathological study; type: organism-based, Gastric mucosa; parameters: dose 33.7 mg/kg, route oral; conditions: in vivo, 33.7 mg/kg
Rattus norvegicus [15] = assay: Gastrointestinal toxicity in Wistar rat assessed as ulcer incidence at 40.71 mg/kg, po; type: organism-based; parameters: dose 40.71 mg/kg, route oral; conditions: in vivo
Rattus norvegicus [16] = assay: Gastrointestinal toxicity in Wistar rat assessed as ulcer incidence at 38.27 mg/kg, po; type: organism-based; parameters: dose 38.27 mg/kg, route oral; conditions: in vivo
Rattus norvegicus [17] = assay: Gastrointestinal toxicity in Wistar rat assessed as gastric mucosal layer disruption at 24 mg/kg, po by histopathological study; type: organism-based, Gastric mucosa; parameters: dose 24 mg/kg, route oral; conditions: in vivo
Rattus norvegicus [18] = assay: Gastrointestinal toxicity in Wistar rat assessed as ulcer incidence at 24 mg/kg, po; type: organism-based; parameters: dose 24 mg/kg, route oral; conditions: in vivo
Rattus norvegicus [19] = assay: Antiinflammatory activity in Wistar rat assessed as inhibition of carrageenan-induced paw edema measured after 3 hrs at 6 mg/kg, po administered 1 hr before carrageenan challenge; type: functional; method in brief: as §1
Rattus norvegicus [20] = assay: Antiinflammatory activity in Wistar rat assessed as inhibition of carrageenan-induced paw edema measured after 1 hr at 6 mg/kg, po administered 1 hr before carrageenan challenge; type: functional; method in brief: as §1
Rattus norvegicus [21] = assay: Antiinflammatory activity in Wistar rat assessed as inhibition of carrageenan-induced paw edema measured after 2 hrs at 6 mg/kg, po administered 1 hr before carrageenan challenge; type: functional; method in brief: as §1

For `CCOC(=O)c1c(-c2ccccc2)n(-c2ccc(C(=O)NNC(=O)CO[N+](=O)[O-])cc2)[nH]c1=O`, the inhibition in vivo (Rattus norvegicus [1]) was 57.8%, the inhibition in vivo (Rattus norvegicus [2]) was 54% and the Activity (Rattus norvegicus [3]) was “Non-toxic”. The Activity (Rattus norvegicus [4]) was “Non-toxic”, the Activity (Rattus norvegicus [5]) was “Non-toxic” and the Activity [6] was 0.46%. The Activity (Rattus norvegicus [7]) was “Non-toxic”, the “inhibition (INH)” value (Mus musculus) was 56.86% and the Activity (Rattus norvegicus [8]) was “Non-toxic”. For the same compound, the inhibition in vivo (Rattus norvegicus [9]) was 59.6%, the Activity (Rattus norvegicus [10]) was “Non-toxic” and the Activity (Rattus norvegicus [11]) was “Non-toxic”. For the same compound, the Activity (Rattus norvegicus [12]) was “Non-toxic”, the Activity (Rattus norvegicus [13]) was “Non-toxic” and the EC50 (Aorta) was 35.5 µg/mL (≈ 75.6 µM). The Activity (Rattus norvegicus [14]) was “Non-toxic”, the Activity (Rattus norvegicus [15]) was “Non-toxic” and the Activity (Rattus norvegicus [16]) was “Non-toxic”.
Compound `O=C(CO[N+](=O)[O-])NNC(=O)c1ccc(-n2[nH]c(=O)cc2-c2ccccc2O)cc1` has an inhibition in vivo (Rattus norvegicus [1]) of 19.3%, an inhibition in vivo (Rattus norvegicus [2]) of 23% and an Activity [6] of 0.69%. The “inhibition (INH)” value (Mus musculus) was 16.66%, the inhibition in vivo (Rattus norvegicus [9]) was 16.4% and the EC50 (Aorta) was 17.8 µg/mL (≈ 43.1 µM).
Compound `O=C(CO[N+](=O)[O-])NNC(=O)c1ccc(-n2[nH]c(=O)cc2-c2ccc(Cl)cc2)cc1` has an inhibition in vivo (Rattus norvegicus [1]) of 11.4%, an inhibition in vivo (Rattus norvegicus [2]) of 5.88% and an Activity [6] of 0.66%. The “inhibition (INH)” value (Mus musculus) was 10.78%, the inhibition in vivo (Rattus norvegicus [9]) was 5.84% and the EC50 (Aorta) was 21.3 µg/mL (≈ 49.4 µM).
`O=C(CO[N+](=O)[O-])NNC(=O)c1ccc(-n2[nH]c(=O)cc2-c2ccccc2)cc1` gave an inhibition in vivo (Rattus norvegicus [1]) of 16.1%, an inhibition in vivo (Rattus norvegicus [2]) of 19.8% and an Activity [6] of 0.51%. For the same compound, the “inhibition (INH)” value (Mus musculus) was 53.92%, the inhibition in vivo (Rattus norvegicus [9]) was 20.5% and the EC50 (Aorta) was 26.7 µg/mL (≈ 67.3 µM).
For `O=C(CO[N+](=O)[O-])NNC(=O)c1ccc(-n2[nH]c(=O)cc2-c2ccc([N+](=O)[O-])cc2)cc1`, the inhibition in vivo (Rattus norvegicus [1]) was 27.1%, the inhibition in vivo (Rattus norvegicus [2]) was 23.6% and the Activity (Rattus norvegicus [3]) was “Non-toxic”. For the same compound, the Activity (Rattus norvegicus [4]) was “Non-toxic”, the Activity (Rattus norvegicus [5]) was “Non-toxic” and the Activity [6] was 0.39%. The Activity (Rattus norvegicus [7]) was “Non-toxic”, the “inhibition (INH)” value (Mus musculus) was 45.09% and the Activity (Rattus norvegicus [8]) was “Non-toxic”. The inhibition in vivo (Rattus norvegicus [9]) was 24%, the Activity (Rattus norvegicus [10]) was “Non-toxic” and the Activity (Rattus norvegicus [11]) was “Non-toxic”. For the same compound, the Activity (Rattus norvegicus [12]) was “Non-toxic”, the Activity (Rattus norvegicus [13]) was “Non-toxic” and the EC50 (Aorta) was 49.1 µg/mL (≈ 111 µM). The Activity (Rattus norvegicus [14]) was “Non-toxic”, the Activity (Rattus norvegicus [15]) was “Non-toxic” and the Activity (Rattus norvegicus [16]) was “Non-toxic”.
With `COc1ccccc1-c1cc(=O)[nH]n1-c1ccc(C(=O)NNC(=O)CO[N+](=O)[O-])cc1` the inhibition in vivo (Rattus norvegicus [1]) was 55.7%, the inhibition in vivo at 6 mg/kg (Rattus norvegicus [2]; dose 6 mg/kg) was 55.1% and the Activity (Rattus norvegicus [3]) was “Non-toxic”. For the same compound, the Activity (Rattus norvegicus [4]) was “Non-toxic”, the Activity (Rattus norvegicus [5]) was “Non-toxic” and the Activity [6] was 0.32%. For the same compound, the Activity (Rattus norvegicus [7]) was “Non-toxic”, the “inhibition (INH)” value (Mus musculus) was 51.96% and the Activity (Rattus norvegicus [8]) was “Non-toxic”. The inhibition in vivo (Rattus norvegicus [9]) was 57.9%, the Activity (Rattus norvegicus [10]) was “Non-toxic” and the Activity (Rattus norvegicus [11]) was “Non-toxic”. For the same compound, the Activity (Rattus norvegicus [12]) was “Non-toxic”, the Activity (Rattus norvegicus [13]) was “Non-toxic” and the EC50 (Aorta) was 66.8 µg/mL (≈ 156 µM). For the same compound, the Activity (Rattus norvegicus [14]) was “Non-toxic”, the Activity (Rattus norvegicus [15]) was “Non-toxic” and the Activity (Rattus norvegicus [16]) was “Non-toxic”.
`CCOC(=O)c1c(-c2ccc([N+](=O)[O-])cc2)n(-c2ccc(C(=O)NNC(=O)CO[N+](=O)[O-])cc2)[nH]c1=O` gave an inhibition in vivo (Rattus norvegicus [1]) of 28.1%, an inhibition in vivo (Rattus norvegicus [2]) of 27.8% and an Activity [6] of 0.49%. The “inhibition (INH)” value (Mus musculus) was 45.9%, the inhibition in vivo (Rattus norvegicus [9]) was 22.2% and the EC50 (Aorta) was 28.2 µg/mL (≈ 54.8 µM).
For `CCOC(=O)c1c(-c2ccccc2OC)n(-c2ccc(C(=O)NNC(=O)CO[N+](=O)[O-])cc2)[nH]c1=O`, the inhibition in vivo (Rattus norvegicus [1]) was 30.7%, the inhibition in vivo (Rattus norvegicus [2]) was 31% and the Activity (Rattus norvegicus [3]) was “Non-toxic”. For the same compound, the Activity (Rattus norvegicus [4]) was “Non-toxic”, the Activity (Rattus norvegicus [5]) was “Non-toxic” and the Activity [6] was 0.35%. The Activity (Rattus norvegicus [7]) was “Non-toxic”, the “inhibition (INH)” value (Mus musculus) was 50.98% and the Activity (Rattus norvegicus [8]) was “Non-toxic”. For the same compound, the inhibition in vivo (Rattus norvegicus [9]) was 25.1%, the Activity (Rattus norvegicus [10]) was “Non-toxic” and the Activity (Rattus norvegicus [11]) was “Non-toxic”. For the same compound, the Activity (Rattus norvegicus [12]) was “Non-toxic”, the Activity (Rattus norvegicus [13]) was “Non-toxic” and the EC50 (Aorta) was 63.1 µg/mL (≈ 126 µM). For the same compound, the Activity (Rattus norvegicus [14]) was “Non-toxic”, the Activity (Rattus norvegicus [15]) was “Non-toxic” and the Activity (Rattus norvegicus [16]) was “Non-toxic”.
Compound `CCOC(=O)c1c(-c2ccccc2O)n(-c2ccc(C(=O)NNC(=O)CO[N+](=O)[O-])cc2)[nH]c1=O` has an inhibition in vivo (Rattus norvegicus [1]) of 26.6%, an inhibition in vivo (Rattus norvegicus [2]) of 27.8% and an Activity [6] of 0.27%. For the same compound, the “inhibition (INH)” value (Mus musculus) was 10.78%, the inhibition in vivo (Rattus norvegicus [9]) was 21.1% and the EC50 (Aorta) was 70.8 µg/mL (≈ 146 µM).
In the case of `CCOC(=O)c1c(-c2ccc(Cl)cc2)n(-c2ccc(C(=O)NNC(=O)CO[N+](=O)[O-])cc2)[nH]c1=O`, the inhibition in vivo (Rattus norvegicus [1]) is reported as 10.4%, the inhibition in vivo (Rattus norvegicus [2]) is reported as 3.2% and the Activity [6] is reported as 0.37%. For the same compound, the “inhibition (INH)” value (Mus musculus) was 6.86%, the inhibition in vivo (Rattus norvegicus [9]) was 6.43% and the EC50 (Aorta) was 50.2 µg/mL (≈ 99.6 µM).
In the case of `O=C(O)Cc1ccccc1Nc1c(Cl)cccc1Cl` [DICLOFENAC], the Activity (Rattus norvegicus [17]) is reported as “Toxic” and the Activity (Rattus norvegicus [18]) is reported as “Toxic”.
With `COc1ccc2c(c1)c(CC(=O)O)c(C)n2C(=O)c1ccc(Cl)cc1` [INDOMETHACIN] the inhibition in vivo at 6 mg/kg (Rattus norvegicus [19]) was 57.9%, the “inhibition (INH)” value (Mus musculus) was 54.9% and the inhibition in vivo at 6 mg/kg (Rattus norvegicus [20]) was 52.7%. For the same compound, the inhibition in vivo at 6 mg/kg (Rattus norvegicus [21]) was 58.3%.
